Measurements: ChEMBL document CHEMBL3875225, “Design, synthesis and biological evaluation of 7-(aryl)-2,3-dihydro-[1,4]dioxino[2,3-g]quinoline derivatives as potential Hsp90 inhibitors and anticancer agents” (Bioorg Med Chem, 2017)
Active and inactive are the calls of the source. The calls are words filed in the database; no cut-off is given here.

What was measured:
[1] = Antiproliferative activity against human DU145 cells after 48 hrs by MTT assay; assay type: functional, cell-based, DU-145; settings: for IC50: Homo sapiens, DU-145, 48 h
Summary of the method: (§1)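 5000 cells seeded per well in RPMI complete medium; next day medium replaced with medium containing a range of compound concentrations, with a no-drug control and 17-AAG as reference. After 48 h at 37 °C, 5% CO2, MTT (4 mg/mL solution) added for 3 h. Formazan dissolved in DMSO, absorbance read at 540 nm. Triplicate determinations; mean SD from dose-response curves of three independent experiments.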

[2] = Antiproliferative activity against human A549 cells after 48 hrs by MTT assay; assay type: functional, cell-based; settings: for IC50: Homo sapiens, A549, 48 h; summary of the method: as §1
[3] = Antiproliferative activity against human MCF7 cells after 48 hrs by MTT assay; assay type: functional, cell-based; settings: for IC50: Homo sapiens, MCF7, 48 h; summary of the method: as §1
[4] = target: T1, Heat shock protein HSP90 (Homo sapiens) (UniProt P07900+P08238); assay: Inhibition of HSP90 in human MCF7 cells assessed as decrease in Her2 protein expression at 50 uM after 24 hrs by Western blot method relative to control; assay type: cell-based
Summary of the method: (§2)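 MCF-7 cells seeded at 10⁶ per 25 cm² flask and treated 24 h with 50 µM compound; DMSO vehicle control, 0.5 μM 17-AAG reference. Lysis in Tris-HCl pH 7.4 buffer with protease/phosphatase inhibitors. 50 µg protein resolved on 10% SDS-PAGE, transferred to PVDF, blocked 2 h in 5% skim milk/TBST at 4 °C. Probed 2 h with rabbit anti-Her-2 and anti-Hsp-70 (1:3000); β-tubulin also blotted.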

[5] = Effect on beta-tubulin protein expression in human MCF7 cells at 50 uM after 24 hrs by Western blot method; assay type: cell-based; settings: mcf7, 24 h; summary of the method: as §2
[6] = target: T1, Heat shock protein HSP90 (Homo sapiens); assay: Inhibition of HSP90 in human MCF7 cells assessed as induction of HSP70 protein expression at 50 uM after 24 hrs by Western blot method relative to control; assay type: cell-based; summary of the method: as §2

| inhibition [4] [%] | inhibition [6] | Compound | IC50 [1] [µM] | IC50 [2] [µM] | IC50 [3] [µM] | Activity [1] [µM] | Activity [2] [µM] | Activity [3] [µM] | Activity [5] |
| --- | --- | --- | --- | --- | --- | --- | --- | --- | --- |
| – | – | COc1cc(-c2cc(C(=O)O)c3cc4c(cc3n2)OCCO4)ccc1O | > 100 | > 100 | > 100 | – | – | – | – |
| – | – | COc1cc(-c2cc(C(=O)O)c3cc4c(cc3n2)OCCO4)cc(OC)c1OC | > 100 | > 100 | > 100 | – | – | – | – |
| – | – | CC(=O)Nc1ccc(-c2cc(C(=O)O)c3cc4c(cc3n2)OCCO4)cc1 | > 100 | > 100 | > 100 | – | – | – | – |
| – | – | COc1ccc(/C=N/c2ccc3c(c2)OCCO3)cc1OC | – | – | – | >100 | >100 | >100 | – |
| – | – | COc1cc(/C=N/c2ccc3c(c2)OCCO3)cc(OC)c1OC | – | – | – | >100 | >100 | >100 | – |
| > 50 | Active | COc1ccc(-c2cc(CO)c3cc4c(cc3n2)OCCO4)cc1OC | 11.5 | 82.1 | 6.7 | – | – | – | Non-Toxic |
| – | – | C=CCNC1=C2C[C@@H](C)C[C@H](OC)[C@H](O)[C@@H](C)/C=C(\C)[C@H](OC(N)=O)[C@@H](OC)/C=C\C=C(/C)C(=O)NC(=CC1=O)C2=O [TANESPIMYCIN] | 0.282 | 0.286 | 0.192 | – | – | – | – |
| – | – | O=C(O)c1cc(-c2ccc(O)cc2)nc2cc3c(cc12)OCCO3 | > 100 | > 100 | > 100 | – | – | – | – |
| – | – | COc1ccc(-c2cc(C(=O)O)c3cc4c(cc3n2)OCCO4)cc1O | > 100 | > 100 | > 100 | – | – | – | – |
| > 50 | Active | COc1cc(-c2cc(CO)c3cc4c(cc3n2)OCCO4)ccc1O | 86.8 | 87.8 | 25.7 | – | – | – | Non-Toxic |
| – | – | O=C(O)c1cc(-c2cccc(O)c2)nc2cc3c(cc12)OCCO3 | > 100 | > 100 | > 100 | – | – | – | – |
| – | – | COc1ccc(-c2cc(C(=O)O)c3cc4c(cc3n2)OCCO4)cc1 | > 100 | > 100 | > 100 | – | – | – | – |
| – | – | COc1cc(/C=N/c2ccc3c(c2)OCCO3)ccc1O | – | – | – | >100 | >100 | >100 | – |
| – | – | Oc1ccc(/C=N/c2ccc3c(c2)OCCO3)cc1 | – | – | – | >100 | >100 | >100 | – |
| – | – | COc1ccc(-c2cc(C(=O)O)c3cc4c(cc3n2)OCCO4)cc1OC | > 100 | > 100 | > 100 | – | – | – | – |
| – | – | Cc1ccc(-c2cc(C(=O)O)c3cc4c(cc3n2)OCCO4)cc1 | > 100 | > 100 | > 100 | – | – | – | – |
| – | – | O=C(O)c1cc(-c2ccccc2)nc2cc3c(cc12)OCCO3 | > 100 | > 100 | > 100 | – | – | – | – |
| > 50 | Active | COc1ccc(-c2cc(CO)c3cc4c(cc3n2)OCCO4)cc1O | 89.7 | 94.2 | 40 | – | – | – | Non-Toxic |
| > 50 | Active | COc1cc(-c2cc(CO)c3cc4c(cc3n2)OCCO4)cc(OC)c1OC | 64.2 | 46.9 | 4.53 | – | – | – | Non-Toxic |
| > 50 | Active | OCc1cc(-c2ccccc2)nc2cc3c(cc12)OCCO3 | 86.1 | > 100 | 22.7 | – | – | – | Non-Toxic |
| > 50 | Active | COc1ccc(-c2cc(CO)c3cc4c(cc3n2)OCCO4)cc1 | 21.4 | > 100 | 24 | – | – | – | Non-Toxic |
